This passage reports Ki and IC50 results from ChEMBL document CHEMBL1137664, “Conflicting requirements of Plasmodium falciparum dihydrofolate reductase mutations conferring resistance to pyrimethamine-WR99210 combination” (Antimicrob Agents Chemother, 2007).

Assay [1] can be described thus: Inhibition of pyrimethamine-resistant form-3 Plasmodium falciparum N51I, C59R, S108N, I164L, I150V, N182I, N201D mutant expressed in Escherichia coli BL21(DE3) by Michaelis-Menten based competitive inhibition assay.
Assay [2] has as its target T1, Bifunctional dihydrofolate reductase-thymidylate synthase (Plasmodium falciparum (isolate 3D7), UniProt Q8I1R6, C59R/I164L/K96N/N51I/S108N). In words: Inhibition of pyrimethamine-resistant form-2 Plasmodium falciparum N51I, C59R, S108N, I164L, K96N mutant expressed in Escherichia coli BL21(DE3) by Michaelis-Menten based competitive inhibition assay.
Assay [3] can be described thus: Inhibition of pyrimethamine-resistant form-1 Plasmodium falciparum N51I, C59R, S108N, I164L, D187A mutant expressed in Escherichia coli BL21(DE3) by Michaelis-Menten based competitive inhibition assay.
Assay [4] is described as follows: Inhibition of WR99210-resistant form-3 Plasmodium falciparum N51I, C59R, N108T, I164L mutant expressed in Escherichia coli BL21(DE3) by Michaelis-Menten based competitive inhibition assay.
Assay [5] in a line: Inhibition of WR99210-resistant form-1 Plasmodium falciparum I51N, C59R, N108S, I164L mutant expressed in Escherichia coli BL21(DE3) by Michaelis-Menten based competitive inhibition assay.
The nature of assay [6]: Inhibition of Plasmodium falciparum DHFR QM template N51I, C59R, S108N, I164L mutant expressed in Escherichia coli BL21(DE3) by Michaelis-Menten based competitive inhibition assay.
Assay [7] can be described thus: Inhibition of Plasmodium falciparum DHFR-TS QM template N51I, C59R, S108N, I164L mutant expressed in Escherichia coli BL21(DE3) by Michaelis-Menten based competitive inhibition assay.
The nature of assay [8]: Inhibition of Plasmodium falciparum DHFR-TS QM template N51I, C59R, S108N, I164L mutant expressed in Escherichia coli BL21(DE3). In a few lines: (§1)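 The recombinant enzyme was expressed in E. coli BL21(DE3) and purified by methotrexate-Sepharose affinity chromatography. Each reaction was started by adding 0.008 to 0.01 U of enzyme in the presence of varying inhibitor amounts. DHFR activity was read on a microplate spectrophotometer, and IC50 was taken from the inhibition data.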

A short description of assay [9]: Inhibition of WR99210-resistant form-A Plasmodium falciparum DHFR-TS I51N, C59R, N108S, L164I, D54N mutant expressed in Escherichia coli BL21(DE3). In a few lines:
as §1

Assay [10] can be described thus: Inhibition of Plasmodium falciparum DHFR QM template N51I, C59R, S108N, I164L mutant expressed in Escherichia coli BL21(DE3). In a few lines:
as §1

Assay [11] in a line: Inhibition of WR99210-resistant form-1 Plasmodium falciparum I51N, C59R, N108S, I164L mutant expressed in Escherichia coli BL21(DE3). Put shortly:
as §1

Assay [12] can be described thus: Inhibition of WR99210-resistant form-2 Plasmodium falciparum N51I, C59R, N108S, I164L mutant expressed in Escherichia coli BL21(DE3). Put shortly:
as §1

Assay [13] in a line: Inhibition of WR99210-resistant form-3 Plasmodium falciparum N51I, C59R, N108T, I164L mutant expressed in Escherichia coli BL21(DE3). Put shortly:
as §1

Assay [14] in a line: Inhibition of pyrimethamine-resistant form-1 Plasmodium falciparum N51I, C59R, S108N, I164L, D187A mutant expressed in Escherichia coli BL21(DE3). Put shortly: as §1
Assay [15] deals with T1, Bifunctional dihydrofolate reductase-thymidylate synthase. In words: Inhibition of pyrimethamine-resistant form-2 Plasmodium falciparum N51I, C59R, S108N, I164L, K96N mutant expressed in Escherichia coli BL21(DE3).
Assay [16] is described as follows: Inhibition of pyrimethamine-resistant form-3 Plasmodium falciparum N51I, C59R, S108N, I164L, I150V, N182I, N201D mutant expressed in Escherichia coli BL21(DE3). In a few lines: as §1
A short description of assay [17]: Inhibition of WR99210-resistant form-2 Plasmodium falciparum N51I, C59R, N108S, I164L mutant expressed in Escherichia coli BL21(DE3) by Michaelis-Menten based competitive inhibition assay.

Structures are written as SMILES.

T1 sequence (Q8I1R6 whole entry N51I/C59R/K96N/S108N/I164L): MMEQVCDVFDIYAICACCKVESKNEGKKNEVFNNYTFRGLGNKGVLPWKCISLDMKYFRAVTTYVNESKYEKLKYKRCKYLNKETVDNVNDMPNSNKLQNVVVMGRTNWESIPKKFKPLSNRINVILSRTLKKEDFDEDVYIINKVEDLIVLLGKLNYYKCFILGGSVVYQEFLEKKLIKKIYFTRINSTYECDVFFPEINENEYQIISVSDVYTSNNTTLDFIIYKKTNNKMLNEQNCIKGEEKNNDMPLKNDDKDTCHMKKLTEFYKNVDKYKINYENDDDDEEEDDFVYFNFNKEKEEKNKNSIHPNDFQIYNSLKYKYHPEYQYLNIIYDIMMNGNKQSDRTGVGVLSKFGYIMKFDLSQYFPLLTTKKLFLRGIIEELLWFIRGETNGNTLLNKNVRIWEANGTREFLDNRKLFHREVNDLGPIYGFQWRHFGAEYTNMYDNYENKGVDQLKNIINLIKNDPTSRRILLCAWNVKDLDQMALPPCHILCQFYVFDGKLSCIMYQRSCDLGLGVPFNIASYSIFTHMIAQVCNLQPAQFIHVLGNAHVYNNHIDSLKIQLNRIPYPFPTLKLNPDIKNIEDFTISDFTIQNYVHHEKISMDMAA

In the case of `CC1(C)N=C(N)N=C(N)N1OCCCOc1cc(Cl)c(Cl)cc1Cl`, the Ki in [1] amounted to 147 nM; in assay [2], 292 nM; in [3], 514 nM; in assay [4], 72.4 nM; in assay [5], 8.09 nM; in assay [6] it was 859 nM. Moreover, the Ki worked out at 209 nM in assay [7] and 17.6 nM in assay [17]. Also, the IC50 in assay [8] was determined as 160 nM; in assay [9] it was 40000 nM; in assay [10], 50 nM; in assay [11] it was 200 nM; in assay [12] it was 60 nM; in assay [13], 680 nM. The IC50 in [14] was determined as 50 nM; in assay [15], 90 nM; in assay [16], 920 nM.
On to `CCc1nc(N)nc(N)c1-c1ccc(Cl)cc1` [PYRIMETHAMINE], for which the inhibitory constant (Ki) was found to be 1.07 nM in assay [1]; 1.24 nM in [3]; 15.5 nM in [4]; 3.57 nM in assay [5]; 1.9 nM in [6]; 2.1 nM in [7]. Besides, the inhibition constant (Ki) in assay [17] stood at 7.26 nM. For the same molecule, the half-maximal inhibitory concentration (IC50) was 170 nM in [8]; 7200 nM in assay [9]; 420 nM in [10]; 90 nM in assay [11]; 10 nM in assay [12]; 1820 nM in assay [13]. The half-maximal inhibitory concentration (IC50) in assay [14] is 870 nM; in assay [16], 3470 nM.
